Values after ≈ are worked out from the molar mass of the structure shown. Active and inactive are the calls of the source. No cut-off for these calls is given here.
Tests used:
A204 = assay: In vitro cytotoxicity against human A204 Rhabdomyosarcoma cell line; type: functional, cell-based
Procedure, shortened: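 A204 human rhabdomyosarcoma soft-agarose colony assay. 10^4 trypsin/EDTA-dissociated cells in 0.3% agarose over a 0.5% agarose base, in DMEM with 10% FCS, at 37 °C and 5% CO2. Compound was applied in an upper medium layer on day 1 for 24 h, then washed out. Colonies >60 µm were counted after 7–9 days by tetrazolium stain and image analysis. Quadruplicates with vehicle controls, at least four concentrations up to 100 or 1000 µg/mL. IC50 from a monoexponential least-squares fit over at least three preparations, mean ± SE.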

Mus musculus [1] = assay: In vivo antitumor activity against P388 Lymphocytic Leukemia measured as Survivors on day 5 at 200 mg/kg, w.r.t. compound 6; 5/6; type: functional
Mus musculus [2] = assay: In vivo antitumor activity against P388 Lymphocytic Leukemia in mice at 400 mg/kg expressed as T/C value w.r.t. compound 6; type: functional
Mus musculus [3] = assay: In vivo antitumor activity against P388 Lymphocytic Leukemia in mice at 200 mg/kg expressed as T/C value w.r.t. compound 6; type: functional
Mus musculus [4] = assay: In vivo antitumor activity against P388 Lymphocytic Leukemia measured as Survivors on day 5 at 800 mg/kg, w.r.t. compound 6; 6/6; type: functional
Mus musculus [5] = assay: In vivo antitumor activity against P388 Lymphocytic Leukemia in mice at 100 mg/kg expressed as T/C value w.r.t. compound 6; type: functional
Mus musculus [6] = assay: In vivo antitumor activity against P388 Lymphocytic Leukemia measured as Survivors on day 5 at 400 mg/kg, w.r.t. compound 6; 6/6; type: functional
Mus musculus [7] = assay: In vivo antitumor activity against P388 Lymphocytic Leukemia measured as Survivors on day 5 at 100 mg/kg, w.r.t. compound 6; 6/6; type: functional
Mus musculus [8] = assay: In vivo antitumor activity against P388 Lymphocytic Leukemia in mice at 800 mg/kg expressed as T/C value w.r.t. compound 6; type: functional
Mus musculus [9] = assay: In vivo antitumor activity against P388 Lymphocytic Leukemia measured as survivors on day 5 at 325 mg/kg (repeat); 0/6; type: functional
Mus musculus [10] = assay: In vivo antitumor activity against P388 Lymphocytic Leukemia in mice at 162.50 mg/kg expressed as T/C value; type: functional; conditions: dose 162.5 mg/kg
Mus musculus [11] = assay: In vivo antitumor activity against P388 Lymphocytic Leukemia measured as survivors on day 5 at 40.60 mg/kg (repeat); 6/6; type: functional; conditions: dose 40.6 mg/kg
Mus musculus [12] = assay: In vivo antitumor activity against P388 Lymphocytic Leukemia in mice at 162.5 mg/kg expressed as T/C value(repeat); type: functional
Mus musculus [13] = assay: Weight difference when tested in vivo for antitumor activity against P388 Lymphocytic Leukemia; weight difference expressed as (T-C); Not active; type: functional, organism-based
Mus musculus [14] = assay: In vivo antitumor activity against P388 Lymphocytic Leukemia measured as survivors on day 5 at 81.25 mg/kg (repeat); 6/6; type: functional
Mus musculus [15] = assay: In vivo antitumor activity against P388 Lymphocytic Leukemia in mice expressed as T/C value; Toxic
Mus musculus [16] = assay: In vivo antitumor activity against P388 Lymphocytic Leukemia measured as Survivors on day 5 at 1300 mg/kg; 0/6; type: functional
Mus musculus [17] = assay: In vivo antitumor activity against P388 Lymphocytic Leukemia in mice at 650 mg/kg expressed as T/C value; Toxic; type: toxicity, organism-based; parameters: dose 650 mg/kg
Mus musculus [18] = assay: In vivo antitumor activity against P388 Lymphocytic Leukemia in mice at 40.60 mg/kg expressed as T/C value (repeat); type: functional; conditions: dose 40.6 mg/kg
Mus musculus [19] = assay: In vivo antitumor activity against P388 Lymphocytic Leukemia in mice at 325 mg/kg expressed as T/C value); Toxic; type: toxicity, organism-based; parameters: dose 325 mg/kg
Mus musculus [20] = assay: In vivo antitumor activity against P388 Lymphocytic Leukemia measured as survivors on day 5 at 162.50 mg/kg (repeat); 6/6; type: functional; conditions: dose 162.5 mg/kg
Mus musculus [21] = assay: In vivo antitumor activity against P388 Lymphocytic Leukemia measured as Survivors on day 5 at 650 mg/kg; 0/6; type: functional
Mus musculus [22] = assay: In vivo antitumor activity against P388 Lymphocytic Leukemia measured as Survivors on day 5 at 162.50 mg/kg; 6/6; type: functional; conditions: dose 162.5 mg/kg
Mus musculus [23] = assay: In vivo antitumor activity against P388 Lymphocytic Leukemia in mice at 81.25 mg/kg expressed as T/C value (repeat); type: functional
P388 = assay: Weight difference when tested in vivo for antitumor activity against P388 Lymphocytic Leukemia; weight difference expressed as (T-C); type: functional, Mus musculus
Mus musculus [24] = assay: In vivo antitumor activity against P388 Lymphocytic Leukemia measured as Survivors on day 5 at 325 mg/kg; 0/6; type: functional
Mus musculus [25] = assay: In vivo antitumor activity against P388 Lymphocytic Leukemia in mice at 1300 mg/kg expressed as T/C value; Toxic; type: toxicity, organism-based; parameters: dose 1300 mg/kg

With `C[C@H]1C(=O)O[C@@H]2CC[N+]3([O-])CC=C(COC(=O)[C@](C)(O)[C@]1(C)O)[C@H]23` (stereo not given in full) [MONOCROTALINE N-OXIDE] the IC50 (A204) was 721 µg/mL (≈ 2110 µM).
In the case of `CC(C)C(O)(C(=O)OCC1=CCN2CC[C@@H](O)[C@@H]12)C(C)O` (stereo not given in full) [INDICINE], the IC50 (A204) was 34 µg/mL (≈ 114 µM).
Compound `CC(C)[C@](O)(C(=O)OCC1=CC[N+]2([O-])CC[C@@H](O)[C@@H]12)[C@H](C)O` (stereo not given in full) [INDICINE N-OXIDE] has an IC50 (A204) of 125 µg/mL (≈ 396 µM).
Compound `CC(C)C(O)(C(=O)OCC1CCN2CC[C@@H](O)[C@@H]12)C(C)O.CC(C)C(O)(C(=O)OCC1CC[N+]2([O-])CC[C@@H](O)[C@@H]12)C(C)O` (stereo not given in full) has a Survivors (Mus musculus [1]) of 5, a T/C (Mus musculus [2]) of 120% and a T/C (Mus musculus [3]) of 118%. For the same compound, the Survivors (Mus musculus [4]) was 6, the T/C (Mus musculus [5]) was 101% and the Survivors (Mus musculus [6]) was 6. For the same compound, the Survivors (Mus musculus [7]) was 6 and the T/C (Mus musculus [8]) was 146%.
Work on `CC(C)C(O)(C(=O)OCC1CCN2CC[C@@H](O)[C@@H]12)C(C)O` (stereo not given in full) yielded a Survivors (Mus musculus [9]) of 0, a T/C (Mus musculus [10]) of 92% and a Survivors (Mus musculus [11]) of 6. The T/C (Mus musculus [12]) was 98%, the Weight difference (Mus musculus [13]) was “inactive” and the Survivors (Mus musculus [14]) was 6. The T/C (Mus musculus [15]) was “Toxic”, the IC50 (A204) was 400 µg/mL (≈ 1330 µM) and the Survivors (Mus musculus [16]) was 0. The T/C (Mus musculus [17]) was “Toxic”, the T/C (Mus musculus [18]) was 96% and the T/C (Mus musculus [19]) was “Toxic”. The Survivors (Mus musculus [20]) was 6, the Survivors (Mus musculus [21]) was 0 and the Survivors (Mus musculus [22]) was 6. The T/C (Mus musculus [23]) was 102%, the Weight difference (P388) was 0.5 and the Survivors (Mus musculus [24]) was 0. For the same compound, the T/C (Mus musculus [25]) was “Toxic”.

Source: ChEMBL document CHEMBL1124172 (J Med Chem, 1988)
